The source of these data is ChEMBL document CHEMBL3603779, “Identification and Optimization of Benzimidazole Sulfonamides as Orally Bioavailable Sphingosine 1-Phosphate Receptor 1 Antagonists with in Vivo Activity” (J Med Chem, 2015).

As usually defined, the half-life is the time needed for the level to fall by half in the phase considered. A higher half-life goes with slow decline. For orientation: clearance means the rate of elimination divided by the concentration. Low readings indicate a low capacity for elimination, high ones a high capacity for elimination. As usually defined, the bioavailability is dose-corrected exposure relative to a reference, in per cent. Read a low bioavailability as little systemic uptake. One may read the Cmax as the peak of the concentration-time curve. By IC50 is commonly meant the concentration at which inhibition is half-maximal.

Calls of active or inactive are those of the source.

Series [1] in a line: Volume of distribution at steady state in Han Wistar rat at 4 mg/kg, iv by LCMS/MS method. It counts as ADME, organism-based. As to conditions: in vivo, read-out: Vdss.
Series [2] has as its system Calu-6. The series is described as follows: Increase in pulmonary vascular permeability in tumor of human Calu6 cells xenografted NCr mouse assessed as induction of capillary leakage in at 50 mg/kg, po by Evans blue dye assay. It counts as functional, organism-based. (In general: Xenograft models place foreign cells or tissue in a host animal.)
Series [3] can be described thus: Volume of distribution at steady state in beagle dog at 2 mg/kg, iv by LCMS/MS method. As to conditions: in vivo, read-out: Vdss. It counts as ADME, organism-based, Canis lupus familiaris.
Series [4] in a line: Half life in beagle dog at 2 mg/kg, iv by LCMS/MS method. It is filed as ADME, organism-based, Canis lupus familiaris. As to conditions: in vivo.
Series [5] has as its system Mus musculus. As to the kind of experiment: Increase in pulmonary vascular permeability in NCr mouse lung assessed as induction of capillary leakage in at 50 mg/kg, po administered a single oral dose by Evans blue dye assay. It is filed as functional, organism-based. In short, it runs like this:
(§1)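 Female NCr nude mice (4 per cohort) given a single oral dose, 20 or 50 mg/kg, or vehicle (0.5% HPMC, 0.1% Tween 80). Evans blue dye (20 mg/kg) injected 1 h later. After 30 min, mice anesthetized and perfused with 0.9% saline; lung dye measured by spectrophotometry and normalized to vehicle-treated animals.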

Series [6] can be described thus: Half life in Han Wistar rat at 4 mg/kg, iv by LCMS/MS method. It counts as ADME, organism-based. As to conditions: in vivo.
Series [7] in a line: Clearance in Han Wistar rat at 4 mg/kg, iv by LCMS/MS method. It is filed as ADME, organism-based. As to conditions: in vivo.
Series [8] is described as follows: Clearance in beagle dog at 2 mg/kg, iv by LCMS/MS method. As to conditions: in vivo. It is filed as ADME, organism-based, Canis lupus familiaris.
The nature of series [9]: Oral bioavailability in beagle dog at 5 mg/kg by LCMS/MS method. It is filed as ADME, organism-based, Canis lupus familiaris. As to conditions: in vivo.
The nature of series [10]: Cmax in beagle dog at 5 mg/kg, po by LCMS/MS method. It is filed as ADME, organism-based, Canis lupus familiaris. Set-up: dose 5 mg/kg, route oral. Conditions: in vivo.
The subject of series [11] is COLO 205. As to the kind of experiment: Increase in pulmonary vascular permeability in tumor of human COLO205 cells xenografted NCr mouse assessed as induction of capillary leakage in at 50 mg/kg, po by Evans blue dye assay. It counts as functional, organism-based.
Series [12] in a line: Antitiumor activity against human Calu6 cells xenografted in NCr mouse assessed as tumor growth at 50 mg/kg, po bid dosed on day 11 to 33. It is filed as functional. Conditions: Calu-6, po, read-out: GI. In short, it runs like this:
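Calu6 xenografts in female NCr-nude mice, oral dosing twice daily. Schedules: 20 mg/kg BID on days 13-32, or 50 mg/kg BID on days 11-33. Vehicle (HPMC) controls n=20, treated n=14. Tumor volume compared with controls.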

The nature of series [13]: Clearance in Han Wistar rat at 3 mg/kg, iv by LCMS/MS method. It is filed as ADME, organism-based. Conditions: in vivo.
For series [14], the system named is Calu-6. As to the kind of experiment: Antitiumor activity against human Calu6 cells xenografted in NCr mouse assessed as tumor growth at 20 mg/kg, po bid dosed on day 13 to 32.
Series [15] relates to Calu-6. The series is described as follows: Increase in pulmonary vascular permeability in tumor of human Calu6 cells xenografted NCr mouse assessed as induction of capillary leakage in at 20 mg/kg, po by Evans blue dye assay. It is filed as functional, organism-based.
Series [16] is described as follows: Clearance in beagle dog at 2.5 mg/kg, iv by LCMS/MS method. It counts as ADME, organism-based, Canis lupus familiaris. Conditions: in vivo.
Series [17] can be described thus: Oral bioavailability in beagle dog at 10 mg/kg by LCMS/MS method. It counts as ADME, organism-based, Canis lupus familiaris. Conditions: in vivo.
Series [18] concerns Mus musculus. The series is described as follows: Increase in pulmonary vascular permeability in NCr mouse lung assessed as induction of capillary leakage in at 20 mg/kg, po administered a single oral dose by Evans blue dye assay. It counts as functional, organism-based. In short, it runs like this:
as §1

The target in series [19] is Voltage-gated inwardly rectifying potassium channel KCNH2 (Homo sapiens, UniProt Q12809).
Voltage-gated inwardly rectifying potassium channel KCNH2, sequence (Q12809 whole entry): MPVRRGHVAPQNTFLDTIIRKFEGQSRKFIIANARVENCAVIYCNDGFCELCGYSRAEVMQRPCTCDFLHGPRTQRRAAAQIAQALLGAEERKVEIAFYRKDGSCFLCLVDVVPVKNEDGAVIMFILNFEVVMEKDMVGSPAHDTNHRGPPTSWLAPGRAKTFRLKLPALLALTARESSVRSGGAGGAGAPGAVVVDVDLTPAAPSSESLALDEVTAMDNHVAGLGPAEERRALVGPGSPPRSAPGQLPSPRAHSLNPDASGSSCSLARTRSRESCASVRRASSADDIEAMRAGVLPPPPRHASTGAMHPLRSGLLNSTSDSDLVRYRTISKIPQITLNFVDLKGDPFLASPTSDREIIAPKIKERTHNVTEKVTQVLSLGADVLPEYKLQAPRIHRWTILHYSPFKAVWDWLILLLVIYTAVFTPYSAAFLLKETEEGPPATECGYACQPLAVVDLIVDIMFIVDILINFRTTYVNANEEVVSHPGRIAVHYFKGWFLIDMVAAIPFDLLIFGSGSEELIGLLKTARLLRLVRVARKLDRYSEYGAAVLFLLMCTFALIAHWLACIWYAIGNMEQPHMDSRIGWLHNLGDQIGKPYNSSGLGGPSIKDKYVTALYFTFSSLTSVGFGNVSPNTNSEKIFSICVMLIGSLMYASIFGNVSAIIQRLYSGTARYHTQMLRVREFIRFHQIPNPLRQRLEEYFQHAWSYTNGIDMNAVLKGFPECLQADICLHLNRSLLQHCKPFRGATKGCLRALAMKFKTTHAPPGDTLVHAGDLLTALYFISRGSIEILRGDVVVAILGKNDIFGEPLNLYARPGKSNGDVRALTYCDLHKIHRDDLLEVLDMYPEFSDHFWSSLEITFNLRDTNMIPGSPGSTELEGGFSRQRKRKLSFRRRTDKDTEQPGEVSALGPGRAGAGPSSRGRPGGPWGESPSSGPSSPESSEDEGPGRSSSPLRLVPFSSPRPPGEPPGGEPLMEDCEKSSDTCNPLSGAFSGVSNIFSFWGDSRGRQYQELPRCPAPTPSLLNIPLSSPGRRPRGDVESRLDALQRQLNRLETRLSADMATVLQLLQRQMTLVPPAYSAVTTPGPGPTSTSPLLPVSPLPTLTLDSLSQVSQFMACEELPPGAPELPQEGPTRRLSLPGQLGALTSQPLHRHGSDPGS
Series [20] is described as follows: Cmax in beagle dog at 10 mg/kg, po by LCMS/MS method. It counts as ADME, organism-based, Canis lupus familiaris. Conditions: in vivo. Also on record: dose 10 mg/kg, route oral.
Series [21] can be described thus: Half life in beagle dog at 2.5 mg/kg, iv by LCMS/MS method. It is filed as ADME, organism-based, Canis lupus familiaris. As to conditions: in vivo.
The nature of series [22]: Volume of distribution at steady state in Han Wistar rat at 3 mg/kg, iv by LCMS/MS method. It is filed as ADME, organism-based. Conditions: in vivo, read-out: Vdss.
Series [23] deals with COLO 205. The series is described as follows: Increase in pulmonary vascular permeability in tumor of human COLO205 cells xenografted NCr mouse assessed as induction of capillary leakage in at 20 mg/kg, po by Evans blue dye assay. It counts as functional, organism-based.
Series [24] is described as follows: Volume of distribution at steady state in beagle dog at 2.5 mg/kg, iv. It is filed as ADME, organism-based, Canis lupus familiaris. As to conditions: in vivo, read-out: Vdss.

In the case of `CCn1c([C@@H](C)NS(=O)(=O)c2ccc(C#N)nc2)nc2cnc(C3CC3)cc21`, the Vd in series [1] came out at 1.3 L/kg; in series [3], 0.7 L/kg. The result in the series on Calu-6 [2] and with COLO 205 [11] was inactive. In addition, the results for the half-life in [4] and in [6] were 4.6 h and 2.9 h, respectively. Besides, in the series on Mus musculus [5], the result was Active. The clearance came to 0.6 L/h/kg in series [7] and 0.12 L/h/kg in series [8]. The bioavailability in series [9] was determined as 71%. This compound also displayed a Cmax in series [10] of 10.7 µM. Further, the inhibition in vivo at 50 mg/kg in series [12] is 32%.

As for `CCn1c([C@@H](C)NS(=O)(=O)c2ccc(C#N)nc2)nc2cnc(C(F)(F)F)cc21`, the clearance came out at 0.48 L/h/kg in series [13] and 0.12 L/h/kg in [16]. Besides, the “growth inhibition (GI)” value with Calu-6 [14] is “inactive”. Also, the result in the series on Calu-6 [15] and with COLO 205 [23] was inactive. In [17], the bioavailability stood at 81%. Moreover, the result with Mus musculus [18] was Active. In addition, the half-maximal inhibitory concentration (IC50) in [19] is > 200 µM. Further, in series [20], the Cmax came to 31.1 µM. In addition, the half-life in series [21] is 4.9 h. In addition, the values for the Vd in series [22] and in series [24] were 1.2 L/kg and 0.6 L/kg, respectively.
